Test results reported in ChEMBL document CHEMBL4190220, “Withanolides from Aeroponically Grown Physalis peruviana and Their Selective Cytotoxicity to Prostate Cancer and Renal Carcinoma Cells” (J Nat Prod, 2017).
Active and inactive are the calls of the source. The calls are words filed in the database; no cut-off is given here.

Assays:
LNCaP [1] = assay: Cytotoxicity against human LNCAP cells assessed as reduction in cell viability after 72 hrs by CellTiter96 AQueous one solution cell proliferation assay; assay type: functional, cell-based
Outline: (§1)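 MTS viability in RPMI with 5% fetal calf serum, 2.0 mM L-glutamine, nonessential amino acids, 1.0 mM pyruvate, penicillin/streptomycin, 10 mM HEPES and 2-mercaptoethanol. Cells were seeded at 10 000 (LNCaP) or 5000 (others) and grown overnight at 37 °C. Serial dilutions in DMSO went into triplicate wells for 72 h. MTS was read at 490 nm after 2 h. IC50 ± SD from dose–response curves, at least three independent experiments.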

CWR22R [2] = assay: Cytotoxicity against human 22Rv1 cells assessed as reduction in cell viability after 72 hrs by CellTiter96 AQueous one solution cell proliferation assay; assay type: functional, cell-based; settings: 22Rv1, 72 h; outline: as §1
M14 [3] = assay: Cytotoxicity against human M14 cells assessed as reduction in cell viability after 72 hrs by CellTiter96 AQueous one solution cell proliferation assay; assay type: functional, cell-based; settings: M14, 72 h
Outline: (§2)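 MTS viability in DMEM with 5% fetal calf serum, 2.0 mM L-glutamine, nonessential amino acids, 1.0 mM pyruvate, penicillin/streptomycin, 10 mM HEPES and 2-mercaptoethanol. 5000 cells were grown overnight at 37 °C. Serial DMSO dilutions went into triplicate wells for 72 h. MTS absorbance was read at 490 nm after 2 h. IC50 ± SD from at least three independent dose–response experiments.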

HFF [4] = assay: Cytotoxicity against HFF cells assessed as reduction in cell viability after 72 hrs by CellTiter96 AQueous one solution cell proliferation assay; assay type: cell-based; settings: Homo sapiens; outline: as §1
SK-MEL-28 [5] = assay: Cytotoxicity against human SK-MEL-28 cells assessed as reduction in cell viability after 72 hrs by CellTiter96 AQueous one solution cell proliferation assay; assay type: functional, cell-based; settings: SK-MEL-28, 72 h; outline: as §2
ACHN [6] = assay: Cytotoxicity against human ACHN cells assessed as reduction in cell viability after 72 hrs by CellTiter96 AQueous one solution cell proliferation assay; assay type: functional, cell-based; outline: as §1
ACHN [7] = assay: Cytotoxicity against human ACHN cells assessed as reduction in cell viability up to 5 uM after 72 hrs by CellTiter96 AQueous one solution cell proliferation assay; assay type: functional, cell-based
Outline: (§3)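 Cells in RPMI with 5% fetal calf serum, glutamine, nonessential amino acids, pyruvate, HEPES, 2-mercaptoethanol and antibiotics. Seeded at 10 000 (LNCaP) or 5000 (others) and grown overnight at 37 °C, then exposed to compound in DMSO, triplicate wells, 72 h. Read by MTS at 490 nm after 2 h. % cytotoxicity = (A medium − A treatment)/A medium × 100.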

LNCaP [8] = assay: Cytotoxicity against human LNCAP cells assessed as reduction in cell viability up to 5 uM after 72 hrs by CellTiter96 AQueous one solution cell proliferation assay; assay type: functional, cell-based; outline: as §3
CWR22R [9] = assay: Cytotoxicity against human 22Rv1 cells assessed as reduction in cell viability up to 5 uM after 72 hrs by CellTiter96 AQueous one solution cell proliferation assay; assay type: functional, cell-based; outline: as §3
HFF [10] = assay: Cytotoxicity against HFF cells assessed as reduction in cell viability up to 5 uM after 72 hrs by CellTiter96 AQueous one solution cell proliferation assay; assay type: cell-based; settings: human; outline: as §3
M14 [11] = assay: Cytotoxicity against human M14 cells assessed as reduction in cell viability up to 5 uM after 72 hrs by CellTiter96 AQueous one solution cell proliferation assay; assay type: functional, cell-based
Outline: (§4)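 Melanoma cells in DMEM-based medium (5% fetal calf serum, glutamine, nonessential amino acids, pyruvate, HEPES, 2-mercaptoethanol, antibiotics). 5000 cells were grown overnight at 37 °C, then exposed to compound in DMSO in triplicate wells for 72 h. MTS absorbance at 490 nm after 2 h. % cytotoxicity = (A medium − A treatment)/A medium × 100.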

SK-MEL-28 [12] = assay: Cytotoxicity against human SK-MEL-28 cells assessed as reduction in cell viability up to 5 uM after 72 hrs by CellTiter96 AQueous one solution cell proliferation assay; assay type: functional, cell-based; outline: as §4

| SMILES | IC50 (LNCaP [1]) [nM] | IC50 (CWR22R [2]) [nM] | IC50 (M14 [3]) [nM] | IC50 (HFF [4]) [nM] | IC50 (SK-MEL-28 [5]) [nM] | IC50 (ACHN [6]) [nM] | Activity (ACHN [7]) | Activity (LNCaP [8]) | Activity (CWR22R [9]) | Activity (HFF [10]) | Activity (M14 [11]) | Activity (SK-MEL-28 [12]) |
| --- | --- | --- | --- | --- | --- | --- | --- | --- | --- | --- | --- | --- |
| C[C@H]1C[C@H]([C@](C)(O)[C@]2(O)CC[C@@]3(O)[C@@H]4C[C@H]5O[C@]56CC=CC(=O)[C@]6(C)[C@H]4CC[C@]23C)OC(=O)[C@@H]1C | 290 | 210 | > 2000 | > 2000 | > 2000 | > 2000 |  |  |  |  |  |  |
| CC1=C(C)C(=O)O[C@@H]([C@](C)(O)[C@]2(O)CC[C@@]3(O)[C@@H]4C[C@H]5O[C@]56CC=CC(=O)[C@]6(C)[C@H]4CC[C@]23C)C1 [WITHANOLIDE E] | 60 | 70 | > 2000 | > 2000 | > 2000 | 460 |  |  |  |  |  |  |
| CC(=O)OC[C@]12CC[C@H]3[C@@H](C[C@H]4O[C@]45CC=CC(=O)[C@]35C)[C@]1(O)CC[C@@]2(O)[C@@](C)(O)[C@H]1CC(C)=C(C)C(=O)O1 |  | 30 | > 2000 | > 2000 | > 2000 | 570 |  |  |  |  |  |  |
| CC1=C(C)C(=O)O[C@@H]([C@](C)(O)[C@]2(O)CC[C@@]3(O)[C@@H]4[C@@H](O)C=C5C=CCC(=O)[C@]5(C)[C@H]4CC[C@]23C)C1 | 940 | 990 | > 2000 | > 2000 | > 2000 | > 2000 |  |  |  |  |  |  |
| CC1=C(CO)C[C@H]([C@](C)(O)[C@]2(O)CC[C@@]3(O)[C@@H]4CC=C5CC=CC(=O)[C@]5(C)[C@H]4CC[C@]23C)OC1=O | 240 | 210 | > 2000 | > 2000 | > 2000 | > 2000 |  |  |  |  |  |  |
| CC1=C(C)C(=O)O[C@@H]([C@](C)(O)[C@]2(O)CC[C@@]3(O)[C@@H]4CC=C5CC=CC(=O)[C@]5(C)[C@H]4CC[C@]23C)C1 [WITHANOLIDE F] | 130 | 70 | > 2000 | > 2000 | > 2000 | > 2000 |  |  |  |  |  |  |
| CC1=C(C)C(=O)O[C@@H]([C@](C)(O)[C@]2(O)CC[C@@]3(O)[C@@H]4C[C@H]5O[C@]56[C@@H](O)C=CC(=O)[C@]6(C)[C@H]4CC[C@]23C)C1 | 160 | 90 | > 2000 | > 2000 | > 2000 | > 2000 |  |  |  |  |  |  |
| COc1cccc2c1C(=O)c1c(O)c3c(c(O)c1C2=O)C[C@@](O)(C(=O)CO)C[C@@H]3O[C@H]1C[C@H](N)[C@H](O)[C@H](C)O1 [DOXORUBICIN] | 20 | 20 | 90 |  | 250 | 20 |  |  |  |  |  |  |
| CC1=C(C)[C@H](O)[C@H]([C@](C)(O)[C@]2(O)CC[C@@]3(O)[C@@H]4C[C@H]5O[C@]56CC=CC(=O)[C@]6(C)[C@H]4CC[C@]23C)OC1=O | > 2000 | 890 | > 2000 | > 2000 | > 2000 | > 2000 |  |  |  |  |  |  |
| C[C@H]1C(=O)OC[C@H]1C[C@@H](O)[C@](C)(O)[C@@]1(O)CC[C@@]2(O)[C@@H]3CC=C4CC=CC(=O)[C@]4(C)[C@H]3CC[C@]12C |  |  |  |  |  |  | inactive | inactive | inactive | Non-Toxic | inactive | inactive |
| CC1=C(C)C(=O)O[C@@H]([C@](C)(O)[C@]2(O)CC[C@@]3(O)[C@@H]4CC=C5[C@@H](O)C=CC(=O)[C@]5(C)[C@H]4CC[C@]23C)C1 | 110 | 70 | > 2000 | > 2000 | > 2000 | 1000 |  |  |  |  |  |  |
| CC1=C(C)C(=O)O[C@@H]([C@](C)(O)[C@]2(O)CC[C@@]3(O)[C@@H]4C[C@@H](O)[C@@]5(O)CC=CC(=O)[C@]5(C)[C@H]4CC[C@]23C)C1 |  |  |  |  |  |  | inactive | inactive | inactive | Non-Toxic | inactive | inactive |
| CC1=C(C)C(=O)O[C@@H]([C@](C)(O)[C@]2(O)CC[C@@]3(O)[C@@H]4[C@@H](O)C=C5CC=CC(=O)[C@]5(C)[C@H]4CC[C@]23C)C1 | 330 | 560 | > 2000 | > 2000 | > 2000 | > 2000 |  |  |  |  |  |  |
| CC1=C(C)C(=O)O[C@@H]([C@](C)(O)[C@]2(O)CC[C@@]3(O)[C@@H]4C[C@H](Cl)[C@]5(O)CC=CC(=O)[C@]5(C)[C@H]4CC[C@]23C)C1 |  |  |  |  |  |  | inactive | inactive | inactive | Non-Toxic | inactive | inactive |
| CO[C@H]1C=CC(=O)[C@]2(C)[C@H]3CC[C@]4(C)[C@](O)([C@@](C)(O)[C@H]5CC(C)=C(C)C(=O)O5)CC[C@@]4(O)[C@@H]3C[C@H]3O[C@]132 | 330 | 240 | > 2000 | > 2000 | > 2000 | > 2000 |  |  |  |  |  |  |
| CC1=C(C)[C@H](O)[C@H]([C@](C)(O)[C@H]2CC[C@@]3(O)[C@@H]4C[C@H]5O[C@]56CC=CC(=O)[C@]6(C)[C@H]4CC[C@]23C)OC1=O |  |  |  |  |  |  | inactive | inactive | inactive | Non-Toxic | inactive | inactive |
| C[C@H]1C(=O)OC[C@H]1C[C@@H](O)[C@](C)(O)[C@]1(O)CC[C@@]2(O)[C@@H]3CC=C4C=CCC(=O)[C@]4(C)[C@H]3CC[C@]12C |  |  |  |  |  |  | inactive | inactive | inactive | Non-Toxic | inactive | inactive |
| C[C@H]1C(=O)OC[C@H]1C[C@@H](O)[C@](C)(O)[C@H]1CC[C@@]2(O)[C@@H]3CC=C4CC=CC(=O)[C@]4(C)[C@H]3CC[C@]12C |  |  |  |  |  |  | inactive | inactive | inactive | Non-Toxic | inactive | inactive |
| CC1=C(C)C(=O)O[C@@H]([C@](C)(O)[C@]2(O)CC[C@@]3(O)[C@@H]4[C@@H](O)[C@H]5O[C@]56CC=CC(=O)[C@]6(C)[C@H]4CC[C@]23C)C1 | 330 | 260 | > 2000 | > 2000 | > 2000 | > 2000 |  |  |  |  |  |  |
